Measured values reported in PubChem BioAssay AID2341 (Sanford-Burnham Center for Chemical Genomics, 2010).
Calls of active or inactive are those of the source.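 Rule for the calls: active = half-maximal potency under 10 µM when retested across doses; inactive = the rest.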

Target: Cannabinoid receptor 1 (Homo sapiens) (UniProt P21554)
Assay: CB1 receptor agonists, beta-arrestin translocation, SAR follow-up, imaging, U2OS cells, beta-arrestin-GFP, powder samples (AID 2341)
Procedure, shortened: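 Material – U2OS cells stably co-expressing human CB1 and β-arrestin-GFP · Buffer or medium – serum-free MEM · Compound – 10 doses, 62 nM–32 µM, 0.31% DMSO · Schedule – compound exposure 60 min at 37 °C · Repeats – duplicate wells per dose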

Chain of Cannabinoid receptor 1 (Homo sapiens) (P21554 whole entry, looked up): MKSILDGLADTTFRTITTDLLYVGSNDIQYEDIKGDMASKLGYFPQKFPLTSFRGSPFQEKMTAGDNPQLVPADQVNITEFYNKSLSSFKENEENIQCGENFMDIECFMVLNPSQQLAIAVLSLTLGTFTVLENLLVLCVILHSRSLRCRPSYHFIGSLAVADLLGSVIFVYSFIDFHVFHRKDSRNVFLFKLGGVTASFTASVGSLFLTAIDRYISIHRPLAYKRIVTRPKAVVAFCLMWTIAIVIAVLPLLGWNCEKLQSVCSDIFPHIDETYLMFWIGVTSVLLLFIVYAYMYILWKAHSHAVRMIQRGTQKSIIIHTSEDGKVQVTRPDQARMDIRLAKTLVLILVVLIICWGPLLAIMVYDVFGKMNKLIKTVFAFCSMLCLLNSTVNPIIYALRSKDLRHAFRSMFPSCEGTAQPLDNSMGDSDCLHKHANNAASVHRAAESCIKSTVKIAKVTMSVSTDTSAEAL

EC50	Compound
> 32 µM (inactive)	COc1ccc2c(c1)cc(C)c1nnc(SCC(=O)N(C)c3nc(-c4ccccc4)cs3)n12
> 32 µM (inactive)	COc1ccc2cc(C)c3nnc(SCC(=O)Nc4nc(-c5ccc(F)cc5)cs4)n3c2c1
> 32 µM (inactive)	COc1cc2c(cc1NC(=O)C(C)Sc1ccc(NC(C)=O)cc1)oc1ccccc12 (stereo unspecified)
> 32 µM (inactive)	COc1ccc(S(=O)(=O)N2CCOCC2)cc1NC(=O)c1cc2c(s1)CCCC2
> 32 µM (inactive)	CN(C)S(=O)(=O)c1ccc(N2CCCC2)c(C(=O)N2CCN(c3ccc([N+](=O)[O-])cc3)CC2)c1
> 32 µM (inactive)	CCCN(CCC)Cc1c(C(=O)NN=C/C(C)=C\c2ccco2)nnn1-c1nonc1N
> 32 µM (inactive)	C/C(C=NNC(=O)c1nnn(-c2nonc2N)c1CN1CCC(C)CC1)=C/c1ccccc1
> 32 µM (inactive)	Cc1occc1C(=O)Nc1ccc(OCc2ccccc2)cc1
> 32 µM (inactive)	COc1ccccc1/C=C/C(=O)NC(=S)Nc1ccc(S(=O)(=O)N(C)c2ccccc2)cc1
> 32 µM (inactive)	Cc1cccc(N2CCN(C(=O)c3cc(S(=O)(=O)N(C)C)ccc3N3CCCC3)CC2)c1C
> 32 µM (inactive)	CC(C)NS(=O)(=O)c1ccc(NC(=S)NC(=O)c2ccc(-c3ccccc3)cc2)cc1
> 32 µM (inactive)	COc1cc2c(cc1NC(=O)CSc1ccccc1)oc1ccccc12
> 32 µM (inactive)	COc1ccc(-c2csc(NC(=O)CSc3nnc4c(C)cc5ccccc5n34)n2)cc1
> 32 µM (inactive)	CC(C)Oc1ccc(S(=O)(=O)N2CCOCC2)cc1NC(=O)c1ccc(N2CCCC2=O)cc1
> 32 µM (inactive)	O=C(CSc1nc2ccccc2s1)N1c2ccccc2Sc2ccc(C(F)(F)F)cc21
> 32 µM (inactive)	CC(C)=CC(=O)Nc1ccc(OCc2ccccc2)cc1
> 32 µM (inactive)	CC(Sc1nc2cc(Cl)ccc2s1)C(=O)Nc1cccc(S(=O)(=O)N2CCOCC2)c1 (stereo unspecified)
> 32 µM (inactive)	O=C(CSc1nc2ccccc2s1)N1c2ccccc2Sc2ccc(Cl)cc21
> 32 µM (inactive)	CCCN(CCC)Cc1c(C(=O)NN=Cc2c[nH]c3ccccc23)nnn1-c1nonc1N
> 32 µM (inactive)	C=CCN(CC=C)S(=O)(=O)c1ccc(NC(=S)NC(=O)c2ccc(-c3ccccc3)cc2)cc1
> 32 µM (inactive)	CCCN(CCC)Cc1c(C(=O)NN=C/C(C)=C\c2ccccc2)nnn1-c1nonc1N
